Active and inactive are the calls of the source. The calls are words filed in the database; no cut-off is given here.
Tests used:
Caov-3 cell line = assay: Cytotoxicity in human Caov3 cells assessed as reduction in cell viability incubated for 48 hrs by MTT assay; type: functional, cell-based; conditions: Caov-3, 48 h
In short: (§1)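 Cells grown at 37°C, 5% CO₂ (HepG2, OVCAR-3, Caov-3 in DMEM + 10% FBS; A549, HeLa, A375, MCF-7 in RPMI 1640 + 10% FBS). Seeded at 4-5×10³/well in triplicate, adhered overnight, exposed to 0.03–300 μM (DMSO <0.1%) for 48 h. MTT added for 4 h, formazan dissolved in DMSO, absorbance read. IC50 from dose–response curves, mean ± SD of at least three independent experiments.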

HepG2 [1] = assay: Cytotoxicity in human HepG2 cells assessed as reduction in cell viability incubated for 48 hrs by MTT assay; type: functional, cell-based; conditions: HepG2, 48 h; in short: as §1
OVCAR-3 = assay: Cytotoxicity in human OVCAR3 cells assessed as reduction in cell viability incubated for 48 hrs by MTT assay; type: functional, cell-based; conditions: OVCAR-3, 48 h; in short: as §1
A-375 = assay: Cytotoxicity in human A375 cells assessed as reduction in cell viability incubated for 48 hrs by MTT assay; type: functional, cell-based; conditions: A-375, 48 h; in short: as §1
[2] = target: T1, Cell division cycle protein 20 homolog (Homo sapiens, UniProt Q12834); assay: Binding affinity to CDC20 (unknown origin) by SPR analysis
In short: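 Recombinant human Cdc20 (>95% pure) coupled by EDC/NHS to an acid-coupling chip; PBS pH 7.4 running buffer. Compounds injected as a gradient dilution series starting at 200 μM, 120-140 s association, 160 s dissociation. Steady-state values plotted against concentration; K_D from a one-to-one / single-site model.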

MCF7 = assay: Cytotoxicity in human MCF7 cells assessed as reduction in cell viability incubated for 48 hrs by MTT assay; type: functional, cell-based; conditions: MCF7, 48 h; in short: as §1
HeLa = assay: Cytotoxicity in human HeLa cells assessed as reduction in cell viability incubated for 48 hrs by MTT assay; type: functional, cell-based; in short: as §1
A549 = assay: Cytotoxicity in human A549 cells assessed as reduction in cell viability incubated for 48 hrs by MTT assay; type: functional, cell-based; conditions: A549, 48 h; in short: as §1
HepG2 [3] = assay: Induction of apoptosis in human HepG2 cells assessed as necrotic cells level at 300 uM incubated for 24 hrs by Annexin V-FITC/PI staining based flow cytometry (reference value: 1.48%); type: functional
HepG2 [4] = assay: Induction of apoptosis in human HepG2 cells assessed as viable cells level at 100 uM incubated for 24 hrs by Annexin V-FITC/PI staining based flow cytometry (reference value: 89.38%); type: functional
HepG2 [5] = assay: Induction of apoptosis in human HepG2 cells assessed as late apoptotic cells level at 100 uM incubated for 24 hrs by Annexin V-FITC/PI staining based flow cytometry (reference value: 5.12%); type: functional
HepG2 [6] = assay: Induction of apoptosis in human HepG2 cells assessed as necrotic cells level at 100 uM incubated for 24 hrs by Annexin V-FITC/PI staining based flow cytometry (reference value: 1.48%); type: functional
HepG2 [7] = assay: Induction of apoptosis in human HepG2 cells assessed as increase in cleaved PARP level at 30 to 100 uM incubated for 48 hrs by Western blot analysis; type: functional, cell-based
In short: (§2)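 HepG2 cells treated 48 h. Lysates in RIPA buffer with protease/phosphatase inhibitors; 25 μg protein run on SDS-PAGE, transferred to PVDF, blocked in 5% milk/TBST, primary antibodies overnight at 4°C (caspase-3, cleaved caspase-3, cleaved PARP), HRP secondary 1 h at room temperature, ECL detection; densitometry quantified.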

[8] = target: T1, Cell division cycle protein 20 homolog; assay: Inhibition of CDC20 in human HepG2 cells assessed as increase in Bim protein levels at 100 uM incubated for 48 hrs by Western blot Analysis; type: cell-based
In short: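 HepG2 lysates in RIPA buffer with protease/phosphatase inhibitors; 25 μg protein by SDS-PAGE/PVDF, blocked in 5% milk/TBST, primary antibodies overnight at 4°C (Cyclin A2, Cyclin B1, Bim, Aurora A, Skp2), HRP secondary 1 h at room temperature, ECL; bands quantified by densitometry.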

HepG2 [9] = assay: Inhibition of mitotic exit in human HepG2 cells assessed as increase in nuclear phosphohistone H3 levels at 10 to 100 uM incubated for 48 hrs by relative to control
HepG2 [10] = assay: Induction of apoptosis in human HepG2 cells assessed as early apoptotic cells level at 100 uM incubated for 24 hrs by Annexin V-FITC/PI staining based flow cytometry (reference value: 4.02%); type: functional
HepG2 [11] = assay: Induction of apoptosis in human HepG2 cells assessed as late apoptotic cells level at 300 uM incubated for 24 hrs by Annexin V-FITC/PI staining based flow cytometry (reference value: 5.12%); type: functional
HepG2 [12] = assay: Inhibition of mitotic exit in human HepG2 cells assessed as increase in nuclear phosphohistone H3 levels incubated for 48 hrs by immunofluorescence assay; type: functional, cell-based
In short: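 HepG2 seeded at 4×10³/well, overnight adhesion, treated 48 h. Fixed 15 min in 4% formaldehyde, permeabilized with Triton X-100, BSA-blocked, anti-phospho-histone H3 (Ser10) at 4°C overnight, fluorescent anti-rabbit secondary, DAPI counterstain. Fluorescence read relative to DMSO control; PHH3-positive cells counted in random fields as % of total. At least two experiments.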

HepG2 [13] = assay: Induction of apoptosis in human HepG2 cells assessed as viable cells level at 300 uM incubated for 24 hrs by Annexin V-FITC/PI staining based flow cytometry (reference value: 89.38%); type: functional
HepG2 [14] = assay: Induction of apoptosis in human HepG2 cells assessed as increase in cleaved caspase-3 level at 30 to 100 uM incubated for 48 hrs by Western blot analysis; type: functional, cell-based; in short: as §2
HepG2 [15] = assay: Induction of apoptosis in human HepG2 cells assessed as early apoptotic cells level at 300 uM incubated for 24 hrs by Annexin V-FITC/PI staining based flow cytometry (reference value: 4.02%); type: functional

T1 sequence (Q12834 whole entry): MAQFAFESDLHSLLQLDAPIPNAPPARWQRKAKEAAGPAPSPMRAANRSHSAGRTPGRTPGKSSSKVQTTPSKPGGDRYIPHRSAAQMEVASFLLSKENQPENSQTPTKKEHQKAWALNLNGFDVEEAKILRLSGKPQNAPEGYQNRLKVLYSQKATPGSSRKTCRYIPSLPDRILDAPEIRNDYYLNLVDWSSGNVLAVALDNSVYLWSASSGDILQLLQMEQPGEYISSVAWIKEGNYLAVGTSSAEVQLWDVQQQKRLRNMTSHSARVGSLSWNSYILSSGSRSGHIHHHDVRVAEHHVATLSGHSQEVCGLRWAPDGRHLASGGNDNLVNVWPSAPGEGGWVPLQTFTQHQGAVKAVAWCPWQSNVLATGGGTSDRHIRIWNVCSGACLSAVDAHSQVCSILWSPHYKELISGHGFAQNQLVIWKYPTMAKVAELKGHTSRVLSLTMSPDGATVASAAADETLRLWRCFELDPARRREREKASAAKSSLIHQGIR

With `Cc1ncc([N+](=O)[O-])n1CCOC(=O)NC(n1cnc2c(N)nc(F)nc21)C(Cl)(Cl)Cl` (stereo unspecified) the IC50 (Caov-3 cell line) was 1.2 µM, the IC50 (HepG2 [1]) was 0.6 µM and the IC50 (OVCAR-3) was 1.5 µM. For the same compound, the IC50 (A-375) was 0.5 µM, the Kd [2] was 161 µM and the IC50 (MCF7) was 0.8 µM. The IC50 (HeLa) was 1.9 µM and the IC50 (A549) was 3.6 µM.
`Cc1ncc([N+](=O)[O-])n1CCOC(=O)NC(Nc1ncccn1)C(Cl)(Cl)Cl` (stereo unspecified) was tested, and the Activity (HepG2 [3]) was 0.73%, the IC50 (Caov-3 cell line) was over 300 µM and the Activity (HepG2 [4]) was 82.91%. For the same compound, the Activity (HepG2 [5]) was 6.85%, the Activity (HepG2 [6]) was 2.39% and the Activity (HepG2 [7]) was “Active”. The inhibition [8] was “Active”, the “fold change (FC)” value (HepG2 [9]) was 2.2 and the IC50 (HepG2 [1]) was over 300 µM. The IC50 (OVCAR-3) was over 300 µM, the Activity (HepG2 [10]) was 7.85% and the IC50 (A-375) was 193 µM. For the same compound, the Activity (HepG2 [11]) was 30.02%, the Activity (HepG2 [12]) was “Dose-dependent effect” and the Kd [2] was 123 µM. The IC50 (MCF7) was over 300 µM, the Activity (HepG2 [13]) was 6.82% and the Activity (HepG2 [14]) was “Active”. The IC50 (HeLa) was 221 µM, the Activity (HepG2 [15]) was 62.43% and the IC50 (A549) was over 300 µM.
Compound `Cc1ccnc(NC(NC(=O)OCCn2c([N+](=O)[O-])cnc2C)C(Cl)(Cl)Cl)n1` (stereo unspecified) has an IC50 (Caov-3 cell line) of 155 µM, an IC50 (HepG2 [1]) of 31.2 µM and an IC50 (OVCAR-3) of 164 µM. The IC50 (A-375) was 37.5 µM, the IC50 (MCF7) was 152 µM and the IC50 (HeLa) was 94.7 µM. It also gave an IC50 (A549) of 27.3 µM.
